pEC50: −log10 of the molar value. Some results are limits rather than exact numbers.

Assay [1] has as its system Calf thymus DNA. As to the kind of experiment: Binding affinity against calf-thymus DNA at pH 7.4. It is filed as nucleic-acid assay. The note with it: Bos taurus. The gist of the method: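 Fluorimetric competition at pH 7.4, 25 °C. Monomers: 10^-5 M compound with calf thymus DNA (4 µg/mL), titrated with ethidium bromide (ex 546/em 590 nm), Scatchard analysis. Dimers: ethidium dimer (6.4 × 10^-7 M) with DNA (1.6 × 10^-6 M bp) equilibrated 24 h with varied compound (ex 540/em 610 nm); constant fitted from displacement curves with site size n.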

Assay [2] has as its system L1210. As to the kind of experiment: In vivo antitumor activity in L1210 (mouse leukemia) inoculated mice (optimal dose). It is filed as functional. In short, it runs like this: (§1)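 DBA2 mice (20–30/group) received 10^5 L1210 cells ip. Compound was given ip 24 h later; controls received solvent vehicle. Deaths were recorded daily, and survivors beyond 45 days were counted as cured. T/C% = treated/control mean survival time × 100. MTD was the highest dose causing no deaths; OD was the optimal dose.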

Assay [3] deals with L1210. As to the kind of experiment: (§2) In vivo maximum tolerate dose in L1210 (mouse leukemia) inoculated mice. It is filed as functional. In short, it runs like this:
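L1210-bearing DBA2 mice (10^5 cells ip), drug given ip 24 h after inoculation. Acute toxicity by usual procedure; MTD taken as highest dose administered without causing animal death, in mg/kg.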

Assay [4] has as its system L1210. As to the kind of experiment: In vitro inhibition of L1210 (mouse leukemia) cell cloning efficiency. The assay is classed as functional. In short, it runs like this:
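After 24 h drug exposure, L1210 cells were diluted to 250 and 500 cells/mL and plated in Noble agar. Plates were held 14 days at 37 °C in 5% CO2, and colonies >0.2 mm were counted. Triplicates were run per concentration. CE37, the concentration reducing cloning efficiency to 0.37, came from dose–response curves.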

Assay [5] relates to Mus musculus. As to the kind of experiment: In vivo change in mean survival time in L1210 (mouse leukemia) inoculated mice. The assay is classed as functional. The gist of the method: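 DBA2 mice given 10^5 L1210 cells ip; 24 h later single ip dose of drug, controls given same volume of solvent; 20–30 animals/group. Deaths recorded daily; survivors beyond 45 days counted cured. Value is treated mean survival time over control mean survival time ×100 (T/C %).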

For assay [6], the system named is L1210. Put plainly: In vitro cellular toxicity against L1210 (mouse leukemia) cells. The assay is classed as functional. The note with it: read-out: ED50 (the source's name). The gist of the method:
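Exponentially growing L1210 cells (1 × 10^5/mL) exposed 24 h at 37 °C in RPMI 1640 with 10% fetal calf serum at a range of concentrations. Total cells counted by flow cytometer. Duplicate treated cultures were expressed as % of triplicate untreated controls. ED50 came from linear regression of residual % versus log concentration.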

Assay [7] concerns Mus musculus. As to the kind of experiment: In vivo change in mean survival time in L1210 (mouse leukemia) inoculated mice (Not significant). The assay is classed as functional, organism-based. The gist of the method:
as §1

Assay [8] concerns L1210. The assay is described as §2. It is filed as functional. In short, it runs like this:
as §1
This is another data set of the same source.

With `COc1ccc2[nH]c3c(C)cc4ccc(NCCN5CCCCC5)cc4c3c2c1.Cl`, the K in assay [1] came to 930000 M⁻¹. In assay [2], the OD amounted to 5 mg/kg. Moreover, in assay [3], the maximal tolerated dose (MTD) turned out to be 23 mg/kg. In addition, in assay [4], the CE37 amounted to 0.1 µM. The T/C in assay [5] is listed as 123%. Also, the pEC50 in assay [6] was 6.96.
In assay [1], `CNc1cccc2c1cc(C)c1[nH]c3ccc(OC)cc3c12.I` showed a K of 61000 M⁻¹. In assay [4], this compound came in with a CE37 of more than 2.5 µM. For the same compound, the pEC50 in assay [6] was less than 5.60.
`CNc1ccc2ccc3[nH]c4ccc(OC)cc4c3c2c1.I`: the K in assay [1] turned out to be 290000 M⁻¹. The same compound yielded an OD in assay [2] of 25 mg/kg. The compound further had an MTD in assay [3] of 50 mg/kg. In assay [4], this compound registered a CE37 of 0.77 µM. Further, the T/C entry in assay [7] is “Not significant”. Moreover, the pEC50 in assay [6] is 6.02.
Compound `COc1ccc2[nH]c3ccc4ccc(NCCN5CCC(C6CCN(CCNc7ccc8ccc9[nH]c%10ccc(OC)cc%10c9c8c7)CC6)CC5)cc4c3c2c1.CS(=O)(=O)O.CS(=O)(=O)O` gave a K in assay [1] of 1e+07 M⁻¹. This compound also gave an OD in assay [2] of 10 mg/kg. The maximal tolerated dose (MTD) in assay [3] amounted to 10 mg/kg. For the same compound, the CE37 in assay [4] was determined as 0.024 µM. In assay [5], the T/C is recorded as 182%. Also, the pEC50 in assay [6] was 6.72.
In assay [1], `COc1ccc2[nH]c3c(C)cc4ccc(NCCN5CCC(C6CCN(CCNc7ccc8cc(C)c9[nH]c%10ccc(OC)cc%10c9c8c7)CC6)CC5)cc4c3c2c1.Cl.Cl` came in with a K of 5e+08 M⁻¹. The same compound returned a maximum tolerated dose (MTD) in assay [3] of 11 mg/kg. In assay [4], the CE37 worked out at 0.01 µM. Further, in assay [5], the T/C came to 172%. In assay [6], the pEC50 is 6.43.
In assay [1], `CNc1cccc2c1ccc1[nH]c3ccc(OC)cc3c12.I` came in with a K of 40000 M⁻¹. Also, the CE37 in assay [4] was more than 2.5 µM. Besides, the pEC50 in assay [6] is 4.72.
`COc1ccc2c(c1)c1c3ccc(NCCN4CCC(C5CCN(CCNc6ccc7c(ccc8c7c7cc(OC)ccc7n8C)c6)CC5)CC4)cc3ccc1n2C.Cl.Cl` displayed a K in assay [1] of 6e+06 M⁻¹. Also, the OD in assay [2] is 7.5 mg/kg. For the same compound, the maximum tolerated dose (MTD) in assay [3] worked out at 15 mg/kg. Further, in assay [4], the CE37 is 3.93 µM. In addition, in assay [7], the T/C entry is “Not significant”.
Compound `CNc1ccc2cc(C)c3[nH]c4ccc(OC)cc4c3c2c1.I` registered a K in assay [1] of 180000 M⁻¹. In assay [2], this compound gave an Optimal dose of 25 mg/kg. The Dose in assay [8] turned out to be 50 mg/kg. In addition, the CE37 in assay [4] is 0.03 µM. Further, the T/C in assay [5] was 125%. Besides, the pEC50 in assay [6] is 7.22.
Regarding `COc1ccc2[nH]c3cc(C)c4ccc(NCCN5CCCCC5)cc4c3c2c1`, the K in assay [1] came to 100000 M⁻¹. Moreover, the pEC50 in assay [6] is 5.65.
In the case of `CNc1ccc2c(c1)cc(C)c1[nH]c3ccc(OC)cc3c12.I`, the K in assay [1] was 300000 M⁻¹. This compound also had a CE37 in assay [4] of 0.15 µM. Besides, in assay [6], the pEC50 was 6.52.
On to `CNc1ccc2c(ccc3[nH]c4ccc(OC)cc4c32)c1.I`, for which the K in assay [1] turned out to be 200000 M⁻¹. In assay [2], this compound yielded an OD of 25 mg/kg. The compound further returned a maximum tolerated dose (MTD) in assay [3] of 50 mg/kg. Further, in assay [7], the T/C result is “Not significant”. For the same compound, the pEC50 in assay [6] was less than 5.60.
As to `COc1ccc2[nH]c3ccc4ccc(NCCN5CCCCC5)cc4c3c2c1.Cl`, the K in assay [1] was 540000 M⁻¹. The OD in assay [2] was found to be 5 mg/kg. Also, the MTD in assay [3] came to 10 mg/kg. For the same compound, the CE37 in assay [4] was 0.14 µM. In assay [7], the T/C entry was “Not significant”. Besides, the pEC50 in assay [6] was 6.60.
On to `COc1ccc2c(c1)c1c3cc(NCCN4CCC(C5CCN(CCNc6ccc7ccc8c(c7c6)c6cc(OC)ccc6n8C)CC5)CC4)ccc3ccc1n2C.Cl.Cl`, for which the K in assay [1] is 2e+07 M⁻¹. In addition, the OD in assay [2] worked out at 2.5 mg/kg. In assay [3], this compound gave a maximal tolerated dose (MTD) of 10 mg/kg. In assay [4], this compound gave a CE37 of 0.006 µM. This compound also had a T/C in assay [5] of 178%. Besides, the pEC50 in assay [6] was 6.44.
Turning to `COc1ccc2[nH]c3ccc4cc(NCCN5CCC(C6CCN(CCNc7ccc8c(ccc9[nH]c%10ccc(OC)cc%10c98)c7)CC6)CC5)ccc4c3c2c1.Cl.Cl`, the K in assay [1] is 3e+06 M⁻¹. Also, in assay [2], the OD was 20 mg/kg. The maximal tolerated dose (MTD) in assay [3] is 100 mg/kg. Also, the T/C in assay [5] is on record as 130%.
In turn, `COc1ccc2[nH]c3c(C)cc4cc(NCCN5CCC(C6CCN(CCNc7ccc8c(c7)cc(C)c7[nH]c9ccc(OC)cc9c78)CC6)CC5)ccc4c3c2c1.Cl.Cl` had a K in assay [1] of 1e+07 M⁻¹. Moreover, in assay [4], the CE37 stood at 0.6 µM. Moreover, the pEC50 in assay [6] was less than 6.00.
Regarding `COc1ccc2c(c1)c1c3cc(NCCN4CCCCC4)ccc3cc(C)c1n2C.Cl`, in assay [1], the K came out at 610000 M⁻¹. In addition, the OD in assay [2] came out at 10 mg/kg. For the same compound, in assay [3], the MTD amounted to 10 mg/kg. In assay [7], the T/C entry was “Not significant”. In assay [6], the pEC50 was 6.36.
With `COc1ccc2[nH]c3cc(C)c4ccc(NCCN5CCC(C6CCN(CCNc7ccc8c(C)cc9[nH]c%10ccc(OC)cc%10c9c8c7)CC6)CC5)cc4c3c2c1.Cl.Cl`, the K in assay [1] was 5e+06 M⁻¹. Also, the OD in assay [2] is 2 mg/kg. The same compound registered an MTD in assay [3] of 6 mg/kg. Moreover, in assay [4], the CE37 turned out to be 0.42 µM. In assay [5], the T/C was 120%. In addition, the pEC50 in assay [6] was less than 6.00.
With `CNc1ccc2ccc3c(c2c1)c1cc(OC)ccc1n3C.I`, in assay [1], the K was 700000 M⁻¹. In addition, the OD in assay [2] stood at 17 mg/kg. Further, in assay [3], the maximum tolerated dose (MTD) was 25 mg/kg. This compound came in with a CE37 in assay [4] of 0.74 µM. This compound also registered a T/C in assay [5] of 122%. Further, the pEC50 in assay [6] is 6.66.
`COc1ccc2c(c1)c1c3cc(NCCN4CCC(C5CCN(CCNc6ccc7cc(C)c8c(c7c6)c6cc(OC)ccc6n8C)CC5)CC4)ccc3cc(C)c1n2C.Cl.Cl`: the K in assay [1] is 1e+08 M⁻¹. Besides, the CE37 in assay [4] worked out at 10.9 µM. Also, the pEC50 in assay [6] is 5.49.
In turn, `CNc1ccc2c(ccc3c2c2cc(OC)ccc2n3C)c1.I` came in with a K in assay [1] of 310000 M⁻¹. Moreover, the OD in assay [2] was 75 mg/kg. For the same compound, the MTD in assay [3] was found to be 150 mg/kg. Further, in assay [5], the T/C amounted to 115%. For the same compound, the pEC50 in assay [6] is 5.65.
The compound `CNc1ccc2c(C)cc3[nH]c4ccc(OC)cc4c3c2c1.I` showed a K in assay [1] of 60000 M⁻¹. This compound also showed a CE37 in assay [4] of 3.71 µM. Further, the pEC50 in assay [6] is less than 5.60.
For the compound `CNc1ccc2cc(C)c3c(c2c1)c1cc(OC)ccc1n3C.I`, the K in assay [1] worked out at 1e+06 M⁻¹. Also, in assay [4], the CE37 was 0.6 µM. Besides, the pEC50 in assay [6] was 6.66.
With `COc1ccc2c(c1)c1c3cc(NCCN4CCCCC4)ccc3ccc1n2C.Cl`, in assay [1], the K was 1.2e+06 M⁻¹. The same compound came in with an OD in assay [2] of 5 mg/kg. The MTD in assay [3] worked out at 10 mg/kg. The CE37 in assay [4] was found to be 3.36 µM. Besides, the T/C result in assay [7] is “Not significant”. The pEC50 in assay [6] was 6.17.

(Values after ChEMBL document CHEMBL1123643, “Modulation of the antitumor activity by methyl substitutions in the series of 7H-pyridocarbazole monomers and dimers” (1987).)
